# What was measured:
# [1] = molecular target: T1, Peroxisome proliferator-activated receptor alpha (Homo sapiens, UniProt Q07869); assay: Agonist activity at Gal4-fused human PPARalpha LBD transfected in HEK293T cells assessed as transcriptional activation incubated for 14 to 16 hrs by dual-Glo luciferase assay; assay type: cell-based
# T1 sequence (Q07869 whole entry): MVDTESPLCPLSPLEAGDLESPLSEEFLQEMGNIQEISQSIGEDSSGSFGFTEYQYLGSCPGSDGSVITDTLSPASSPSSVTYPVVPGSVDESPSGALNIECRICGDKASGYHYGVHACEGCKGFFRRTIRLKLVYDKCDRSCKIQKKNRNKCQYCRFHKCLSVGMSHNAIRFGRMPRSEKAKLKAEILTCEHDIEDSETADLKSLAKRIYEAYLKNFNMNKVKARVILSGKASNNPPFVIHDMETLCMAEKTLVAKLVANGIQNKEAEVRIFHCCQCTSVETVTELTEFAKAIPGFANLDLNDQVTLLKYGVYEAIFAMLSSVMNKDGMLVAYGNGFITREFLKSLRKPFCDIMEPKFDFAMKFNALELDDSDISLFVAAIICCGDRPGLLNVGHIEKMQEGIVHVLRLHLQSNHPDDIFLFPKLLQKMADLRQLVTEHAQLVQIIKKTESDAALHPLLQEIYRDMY
# Method in brief: (§1)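 HEK293T cells transiently transfected with pFR-Luc, pRL-SV40 and Gal4 fusion of human PPAR hinge region plus LBD. Compound added 5 h later in Opti-MEM with 0.1% DMSO, then left overnight (14−16 h). Dual-Glo firefly/Renilla luciferase read, giving RLU. Fold activation is taken against the DMSO control. Max relative activation is set against 1 μM GW7647 (α) or L165,041 (δ). EC50 from a four-parameter fit. Duplicates, ≥3 independent runs.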
# [2] = molecular target: T2, Peroxisome proliferator-activated receptor alpha (Homo sapiens) (UniProt Q07869); assay: Agonist activity at Gal4-fused human PPARalpha LBD transfected in HEK293T cells assessed as maximal relative activation incubated for 14 to 16 hrs by dual-Glo luciferase assay relative to GW7647; assay type: cell-based; conditions: time 14-16 hrs; method in brief: as §1
# T2 sequence (whole entry): T1 sequence (Q07869 whole entry)
# [3] = molecular target: T3, Peroxisome proliferator-activated receptor delta (Homo sapiens) (UniProt Q03181); assay: Agonist activity at Gal4-fused human PPARdelta LBD transfected in HEK293T cells assessed as maximal relative activation incubated for 14 to 16 hrs by dual-Glo luciferase assay relative to L165,041; assay type: cell-based; conditions: time 14-16 hrs; method in brief: as §1
# T3 sequence (whole entry): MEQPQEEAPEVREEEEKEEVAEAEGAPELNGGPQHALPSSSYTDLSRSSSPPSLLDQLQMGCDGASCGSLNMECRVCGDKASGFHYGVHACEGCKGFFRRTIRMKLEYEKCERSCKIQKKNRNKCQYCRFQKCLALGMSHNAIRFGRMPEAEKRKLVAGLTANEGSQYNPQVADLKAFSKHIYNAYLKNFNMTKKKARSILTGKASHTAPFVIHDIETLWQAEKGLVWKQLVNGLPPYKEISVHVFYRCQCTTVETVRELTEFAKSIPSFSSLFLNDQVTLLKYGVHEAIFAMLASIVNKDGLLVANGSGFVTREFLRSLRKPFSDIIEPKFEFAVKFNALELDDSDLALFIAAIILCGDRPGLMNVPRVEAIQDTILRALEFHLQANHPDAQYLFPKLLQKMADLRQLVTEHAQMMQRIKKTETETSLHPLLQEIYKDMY
# [4] = molecular target: T4, Peroxisome proliferator-activated receptor delta (Homo sapiens, UniProt Q03181); assay: Agonist activity at Gal4-fused human PPARdelta LBD transfected in HEK293T cells assessed as transcriptional activation incubated for 14 to 16 hrs by dual-Glo luciferase assay; assay type: cell-based; method in brief: as §1
# T4 sequence (Q03181 whole entry): T3 sequence (whole entry)
# [5] = molecular target: T5, Peroxisome proliferator-activated receptor gamma (Homo sapiens, UniProt P37231); assay: Agonist activity at Gal4-fused human PPARgamma LBD transfected in HEK293T cells assessed as transcriptional activation incubated for 14 to 16 hrs by dual-Glo luciferase assay; assay type: cell-based
# T5 sequence (P37231 whole entry): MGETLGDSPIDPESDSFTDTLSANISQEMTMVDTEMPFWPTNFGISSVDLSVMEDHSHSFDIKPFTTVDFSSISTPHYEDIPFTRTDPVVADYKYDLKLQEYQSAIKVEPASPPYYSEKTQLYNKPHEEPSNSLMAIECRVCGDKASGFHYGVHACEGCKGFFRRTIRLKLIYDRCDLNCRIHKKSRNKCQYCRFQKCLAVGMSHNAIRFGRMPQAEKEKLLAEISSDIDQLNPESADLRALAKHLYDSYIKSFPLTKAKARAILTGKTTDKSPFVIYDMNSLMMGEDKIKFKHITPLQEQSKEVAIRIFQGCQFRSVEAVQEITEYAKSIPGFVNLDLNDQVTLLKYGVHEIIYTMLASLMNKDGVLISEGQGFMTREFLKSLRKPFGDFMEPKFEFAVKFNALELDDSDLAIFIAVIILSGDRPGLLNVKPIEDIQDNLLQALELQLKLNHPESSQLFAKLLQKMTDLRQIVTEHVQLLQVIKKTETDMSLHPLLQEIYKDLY
# [6] = Photostability of compound assessed as photochemical switch by measuring trans-isoform at 50 uM incubated for 8 hrs followed by irradiation with 460 nm UV light for 3 mins by HPLC analysis; assay type: physicochemical
# [7] = Photostability of compound assessed as photochemical switch by measuring cis-isoform at 50 uM incubated for 8 hrs followed by irradiation with 365 nm UV light for 3 mins by HPLC analysis; assay type: physicochemical
EC50 [1],max activation ([2]; filed as agonist),max activation ([3]; filed as agonist),EC50 [4],EC50 [5],max activation [2],max activation [3],Stability [6],Stability [7],SMILES
36 nM,–,47%,120 nM,2300 nM,34%,–,–,–,Cc1ccc(/N=N/c2ccc(OCCc3ccc(OC(C)(C)C(=O)O)cc3)c(C)c2)cc1
1090 nM,–,61%,2200 nM,2670 nM,31%,–,–,–,CC(C)(Oc1ccc(CCOc2ccc(/N=N/c3ccccc3)cc2)cc1)C(=O)O
3700 nM,40%,40%,2800 nM,–,–,–,–,–,CC(C)(Oc1ccc(COc2ccc(/N=N/c3ccccc3)cc2)cc1)C(=O)O
1100 nM,–,–,8100 nM,> 10000 nM,24%,28%,–,–,CC(C)(Oc1ccc(CCOc2ccc(/N=N\c3ccc(Cl)cc3)cc2)cc1)C(=O)O
70 nM,87%,43%,113 nM,1200 nM,–,–,–,–,Cc1ccc(/N=N/c2ccc(OCCc3ccc(OC(C)(C)C(=O)O)cc3)c(C(F)(F)F)c2)cc1
790 nM,–,–,8000 nM,3200 nM,26%,39%,–,–,CC(C)(Oc1ccc(CCOc2ccc(/N=N/c3ccc(Cl)cc3)cc2)cc1)C(=O)O
71 nM,42%,–,310 nM,–,–,37%,–,–,CC(C)(Oc1ccc(CCOc2ccc(/N=N\c3ccccc3)cc2C(F)(F)F)cc1)C(=O)O
3500 nM,–,–,4100 nM,–,28%,26%,–,–,CC(C)(Oc1ccc(COc2ccc(/N=N\c3ccccc3)cc2)cc1)C(=O)O
290 nM,41%,–,380 nM,–,–,35%,Stable,–,Cc1ccc(/N=N\c2ccc(OCCc3ccc(OC(C)(C)C(=O)O)cc3)c(Cl)c2)cc1
40 nM,76%,65%,120 nM,–,–,–,–,Stable,Cc1ccc(/N=N/c2ccc(OCCc3ccc(OC(C)(C)C(=O)O)cc3)c(Cl)c2)cc1
1100 nM,–,–,3800 nM,> 10000 nM,22%,31%,–,–,Cc1ccc(/N=N\c2ccc(OCCc3ccc(OC(C)(C)C(=O)O)cc3)cc2)cc1

# Continued, compound first:
SMILES,EC50 [1],max activation ([2]; filed as agonist),max activation ([3]; filed as agonist),EC50 [4],EC50 [5],max activation [2],max activation [3],Stability [6],Stability [7]
CC(C)(Oc1ccc(CCOc2ccc(/N=N/c3ccccc3)cc2C(F)(F)F)cc1)C(=O)O,9 nM,46%,45%,140 nM,–,–,–,–,–
CC(C)c1ccc(/N=N\c2ccc(OCCc3ccc(OC(C)(C)C(=O)O)cc3)cc2)cc1,280 nM,–,–,3400 nM,–,19%,22%,–,–
Cc1ccc(/N=N\c2ccc(OCCc3ccc(OC(C)(C)C(=O)O)cc3)c(C(F)(F)F)c2)cc1,190 nM,41%,40%,410 nM,1300 nM,–,–,–,–
CC(C)c1ccc(/N=N/c2ccc(OCCc3ccc(OC(C)(C)C(=O)O)cc3)cc2)cc1,470 nM,–,40%,1770 nM,–,25%,–,–,–
Cc1ccc(/N=N\c2ccc(OCCc3ccc(OC(C)(C)C(=O)O)cc3)c(C)c2)cc1,640 nM,–,–,800 nM,1200 nM,26%,32%,–,–
CC(C)(Oc1ccc(CCOc2ccc(/N=N\c3ccccc3)cc2Cl)cc1)C(=O)O,40 nM,45%,44%,350 nM,920 nM,–,–,–,–
CC(C)(Oc1ccc(CCOc2ccc(/N=N/c3ccccc3)cc2Cl)cc1)C(=O)O,29 nM,49%,46%,240 nM,820 nM,–,–,–,–
CC(C)(Oc1ccc(CCOc2ccc(/N=N\c3ccccc3)cc2)cc1)C(=O)O,800 nM,–,–,6000 nM,6000 nM,29%,34%,–,–

# Reference: ChEMBL document CHEMBL5032512, “A Photohormone for Light-Dependent Control of PPARα in Live Cells” (J Med Chem, 2021)
